Screening results: PubChem, several laboratories
Only some compounds are listed: those with a hit (about 1% of all), similar ones and a draw of the others.
NALP1 inh – blocks the NALP1 inflammasome reconstituted in yeast; S. cerevisiae NALP1/ASC/caspase-1 growth, X-gal OD620, 72 h; inhibition, % at 10 µM; 0.61% of 280,000 active; in the data active means inhibition mostly above about 24%, no sharp cut-off; inactive means mostly below about 32%
NLRP3 yeast inh – NALP3 inhibition in yeast | Yeast reconstituted NLRP3/ASC/caspase-1, beta-gal luminescence, 24 h | AID 2825 | 0.39% of 330,000 active | inhibition, % at 10 µM;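 active means inhibition of 50% or more; inactive means inhibition below 50%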
T cell HTS – modulates CD8 T cell binding to vesicles; 2C CD8+ T cell-vesicle binding, flow cytometry; active compounds read low; response (vesicle binding), % at 7 µM; 0.068% of 330,000 active; AID 2052;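 active means response, share of CD8 T cells binding vesicles, and their 90th percentile fluorescence all below set limits, cut at about 80% in these data, passing the limit was not always enough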;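 further: values below 100% mean blocked vesicle binding to the CD8+ T cells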
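Assay system: 2C TCR transgenic mouse naive CD8+ T cells, MACS-purified | Read-out: CD8+ gate FL2 mean fluorescence as % of same-row positive control | Signal: High-throughput flow cytometry with anti-B7-1 and anti-CD8 staining | Timing: Binding step 1.5 h, 37 °C, antibody labelling 20 min, ice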
Bfl-1 A1 inh – inhibitors of the anti-apoptotic protein A1, read as caspase activation. MEF A1-2A-BIM cells, Caspase-Glo 3/7 luminescence, 3 h; percent of clofoctol response, vehicle zero. caspase activation, % (concentration not given with the values). 0.066% of 330,000 active. AID 2462;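 active means over half of replicate activation scores above 10%, or exactly half above 10 with the replicate mean above 10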
A number is an active result; i = inactive; nt = not tested or not shown.

SMILES	NALP1 inh	NLRP3 yeast inh	T cell HTS	Bfl-1 A1 inh
CN1/C(=C\C=Nc2ccc3ccccc3c2)C(C)(C)c2ccccc21	28.3	i	i	i
CC1(C)Cc2c(ccc3ccccc23)C(c2cc3ccccc3oc2=O)=N1	34	i	i	i
Cc1cccc(S(=O)(=O)N2CCn3cccc3C2C)c1 (stereo not given)	nt	i	i	i
Cc1c(C(=O)N2CCC[C@H]2CO)oc2c(F)cccc12	i	i	i	i
Cc1ccc(S(=O)(=O)NCC2CCC(C(=O)NCc3ccc4c(c3)OCO4)CC2)cc1 (stereo not given)	41.4	i	i	i
CCc1cc(=O)[nH]c(SCC(=O)Nc2ccc3c(c2)OCCO3)n1	nt	i	i	i
COc1cc2c(cc1OC)C(c1cccc(C)c1)CC(=O)N2 (stereo not given)	44.5	i	i	i
Cc1cc(Br)c2[nH]cc(CCNC(=O)c3ccco3)c2c1	41	i	i	i
Cc1ccc(OCCN2CCN(c3nc(NCc4ccco4)c4ccccc4n3)CC2)cc1	73.0	i	i	i
O=C(Nc1ccc(NC(=O)c2cccs2)cc1Cl)c1ccco1	i	i	i	i
Cc1ccc(/C=C/C(=O)NCCc2c[nH]c3ccccc23)o1	i	i	i	i
O=c1c2c([nH]c3ccccc13)CCCC2	i	i	i	i
COc1ccc(C(=O)C2CCCN(Cc3c[nH]c4ccccc34)C2)c(OC)c1 (stereo not given)	27.9	i	i	i
CCn1ccnc1CN(C)Cc1c(C(=O)N2C[C@@H](C)O[C@@H](C)C2)nc2ccc(Cl)cn12	i	i	i	i
Cc1cc(OCCCC(=O)N2CCCCC2)cc(C)c1Cl	21	i	i	i
CCc1ccc(NC(=O)COC(=O)CN2C(=O)COc3ccccc32)cc1	41	i	i	i
Brc1ccc(/C=N/Nc2ncnc3c2cnn3Cc2ccccc2)cc1	30.1	i	i	i
CCCCn1c(=O)[nH]c(=O)c2c1nc(Cn1ncc(Cl)c(Cl)c1=O)n2CCC	i	i	i	6.8
Cc1ccc(C)c(N2N=C(C(=O)N(CC(C)C)c3c(N)n(Cc4ccccc4)c(=O)[nH]c3=O)CCC2=O)c1	i	i	i	i
O=S(=O)(c1ccc(Cl)cc1)N1CCN(c2ccccn2)CC1	i	i	i	i
Cn1c(O)c(N=NC(=O)c2ccco2)c2ccccc21	36.2	i	i	i
CC(=O)c1cc(Cl)ccc1OCC(=O)NC1CCCC1	nt	i	nt	nt
CCCCCCCC/C=C\CCCCCCCC(=O)NCCc1ccc(O)c(O)c1	nt	i	i	12
COc1cc(/C=C2\N=C(C)OC2=O)cc(Cl)c1OC(C)=O	i	i	i	i
COC(=O)c1ccc(N2C(=O)CC(N(C)CCc3ccc(OC)c(OC)c3)C2=O)cc1 (stereo not given)	i	i	i	i
SMILES	NALP1 inh	NLRP3 yeast inh	T cell HTS	Bfl-1 A1 inh
Cn1cnc([N+](=O)[O-])c1S(=O)(=O)c1cccc(Cl)c1	66	i	i	7.8
CC(C)NCCCOc1ccc(Cl)cc1Br	i	i	i	i
CCc1ccc(OCC(=O)OC2CCS(=O)(=O)C2)cc1 (stereo not given)	25	i	i	i
Cc1cnn(C(=O)c2cc(-c3ccccn3)nc3ccc(Cl)cc23)c1	41	i	i	i
NC(=O)CC(NC(=O)Cc1ccc(Br)cc1)c1ccc(N2CCC(Br)CC2)c([N+](=O)[O-])c1 (stereo not given)	nt	i	i	i
NS(=O)(=O)c1ccc(CCNC(=O)c2cc(-c3ccccn3)nc3ccc(Br)cc23)cc1	41	i	i	i
Cc1ccc(C2N(c3ccc(F)cc3)C(=O)C3CCCN32)cc1 (stereo not given)	44	i	i	i
COc1ccccc1N1CCN(CCCCOc2c(OC)cccc2OC)CC1	i	i	i	i
Cc1nc2c(F)c(F)c(C(F)(F)F)c(F)c2[nH]1	i	i	i	i
Cc1ccc(CCC2C3=C(CCCC3=O)OC3=C2C(=O)CCC3)cc1	i	i	0.0	i
O=C(CCN1C(=O)/C(=C\c2ccccc2Cl)SC1=S)N1CCN(c2ccccc2)CC1	29	i	i	i
CC(=O)c1c(C)[nH]c(C(=O)CSc2nnc(CN3CCCCCC3=O)n2-c2ccccn2)c1C	42	i	i	i
COc1ccc(CCN(C)C2CC(=O)N(c3ccccc3)C2=O)cc1OC (stereo not given)	56	i	i	i
COc1ccccc1N1CCN(CCOc2c(OC)cccc2OC)CC1	28	i	i	i
O=C(NC1CCCCC1)C(c1ccc(F)cc1)N(CCc1ccccc1)C(=O)CN1C(=O)c2ccccc2S1(=O)=O (stereo not given)	i	nt	i	17.8
O=C(COC(=O)c1ccc(S(=O)(=O)N2CCOCC2)cc1)Nc1ccccc1OC(F)F	nt	i	0.0	i
O=C(CN1C(=O)COc2ccccc2C1=O)c1ccc2c(c1)OCCO2	i	i	i	i
CC(C)(C)c1cc(C(=O)NCCN2CCCC2)cc(C(C)(C)C)c1	108	i	i	i
Cc1ccc(C2CN=NC23CCc2ccccc2C3=O)cc1 (stereo not given)	37	i	i	i
CCc1ccccc1NC(=O)C1=CC(c2ccc(OC)c(OC)c2)=NS(=O)(=O)N1C	i	i	i	i
CC1(NC(=O)CSc2nnc(-c3c[nH]c4ccccc34)n2C2CC2)CCS(=O)(=O)C1 (stereo not given)	nt	i	i	i
CC(/C=N/NC(=O)c1ccc(Br)cc1)=C\c1ccccc1	36	i	i	i
CCOC(=O)c1c(S(=O)(=O)NCC(C)c2ccccc2)c(C)n(C)c1C (stereo not given)	i	i	i	i
CN(CC(=O)Nc1ccccc1Br)C(=O)CNC(=O)Cc1cccc2ccccc12	i	i	i	i
COCCN(C(=O)c1csnn1)C(C(=O)NC1CCCCC1)c1ccccc1F (stereo not given)	i	i	i	i
SMILES	NALP1 inh	NLRP3 yeast inh	T cell HTS	Bfl-1 A1 inh
COc1cccc(N2CCN(C(=O)C3CCN(S(=O)(=O)c4ccc5c(c4)CC(C)N5C(C)=O)CC3)CC2)c1 (stereo not given)	i	i	i	i
Cc1cccc(N(CC(=O)NC(C)C)C(=O)CCC(=O)Nc2nccs2)c1	i	i	i	i
COC(=O)CC1C(=O)NCCN1C(=O)CSc1nc2ccccc2c(=O)n1CC(C)C (stereo not given)	34	i	i	i
CC1(C)NC(=O)N(CCSc2ccc(Cl)cc2)C1=O	30.2	i	i	i
CN(C)c1ccc(/C=C(\C#N)C(=O)c2ccccc2)cc1	36.6	nt	i	i
COC(=O)C1C(c2ccccc2)C=CC(c2ccccc2)C1C(=O)O (stereo not given)	nt	i	i	i
CCCCOc1ccc(NC(=O)c2cnc(C)cn2)cc1	45	i	i	i
Cc1ccc(CCNC(=O)Cn2ccc3cc(S(=O)(=O)N4CCCC4)ccc32)cc1	i	i	i	i
O=C(Oc1ccc(Cl)cc1)N1CCCCC1	i	i	i	i
Cc1ccc(S(=O)(=O)N2CCC(C(=O)NC3CC(C)(C)NC(C)(C)C3)CC2)cc1	i	i	i	i
